Measurements taken from ChEMBL document CHEMBL1156975, “Discovery and SAR of potent, orally available 2,8-diaryl-quinoxalines as a new class of JAK2 inhibitors” (Bioorg Med Chem Lett, 2010).
≈ marks a conversion by molar mass, not a printed value.

Legend:
[1] = molecular target: Tyrosine-protein kinase JAK1 (Homo sapiens, UniProt P23458); experiment: Inhibition of recombinant GST tagged JAK1 protein after 60 mins using FITC-Ahx-KKSRGDYMTMQIG-NH2 substrate
[2] = molecular target: Non-receptor tyrosine-protein kinase TYK2 (Homo sapiens, UniProt P29597); experiment: Inhibition of recombinant GST tagged TYK2 protein after 60 mins using FITC-Ahx-KKSRGDYMTMQIG-NH2 substrate
Non-receptor tyrosine-protein kinase TYK2, sequence (P29597 whole entry): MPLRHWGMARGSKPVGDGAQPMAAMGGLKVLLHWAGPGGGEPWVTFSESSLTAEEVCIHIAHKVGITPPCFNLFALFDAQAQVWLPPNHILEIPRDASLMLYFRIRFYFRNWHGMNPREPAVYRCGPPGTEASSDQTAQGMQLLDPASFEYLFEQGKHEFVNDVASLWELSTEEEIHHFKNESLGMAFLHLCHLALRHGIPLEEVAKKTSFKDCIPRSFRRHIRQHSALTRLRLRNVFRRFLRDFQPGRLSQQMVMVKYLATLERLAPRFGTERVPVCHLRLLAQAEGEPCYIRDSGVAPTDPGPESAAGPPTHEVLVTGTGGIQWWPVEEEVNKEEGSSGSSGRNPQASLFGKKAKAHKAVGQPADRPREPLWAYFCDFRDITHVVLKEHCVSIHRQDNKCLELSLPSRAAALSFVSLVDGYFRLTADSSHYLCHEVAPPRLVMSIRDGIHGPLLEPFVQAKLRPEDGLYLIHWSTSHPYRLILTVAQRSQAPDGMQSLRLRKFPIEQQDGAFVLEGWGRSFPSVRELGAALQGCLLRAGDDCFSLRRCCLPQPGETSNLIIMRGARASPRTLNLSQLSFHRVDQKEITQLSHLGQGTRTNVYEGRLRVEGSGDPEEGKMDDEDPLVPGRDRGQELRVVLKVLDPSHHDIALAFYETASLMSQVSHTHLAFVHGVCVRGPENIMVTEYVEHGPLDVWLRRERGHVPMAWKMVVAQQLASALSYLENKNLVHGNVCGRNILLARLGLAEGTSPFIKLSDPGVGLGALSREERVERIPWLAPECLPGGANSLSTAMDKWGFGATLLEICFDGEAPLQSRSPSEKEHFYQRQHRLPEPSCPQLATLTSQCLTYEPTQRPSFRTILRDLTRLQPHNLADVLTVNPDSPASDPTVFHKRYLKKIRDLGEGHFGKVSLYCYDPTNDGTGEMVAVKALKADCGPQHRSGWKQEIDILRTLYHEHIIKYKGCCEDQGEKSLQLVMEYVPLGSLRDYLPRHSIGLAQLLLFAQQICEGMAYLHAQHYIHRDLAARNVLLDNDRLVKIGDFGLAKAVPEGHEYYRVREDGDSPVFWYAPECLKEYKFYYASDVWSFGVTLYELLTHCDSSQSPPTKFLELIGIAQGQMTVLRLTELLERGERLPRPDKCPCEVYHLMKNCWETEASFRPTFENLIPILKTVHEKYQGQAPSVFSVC

[3] = molecular target: T1, Tyrosine-protein kinase JAK3 (Homo sapiens, UniProt P52333)
T1 sequence (P52333 whole entry): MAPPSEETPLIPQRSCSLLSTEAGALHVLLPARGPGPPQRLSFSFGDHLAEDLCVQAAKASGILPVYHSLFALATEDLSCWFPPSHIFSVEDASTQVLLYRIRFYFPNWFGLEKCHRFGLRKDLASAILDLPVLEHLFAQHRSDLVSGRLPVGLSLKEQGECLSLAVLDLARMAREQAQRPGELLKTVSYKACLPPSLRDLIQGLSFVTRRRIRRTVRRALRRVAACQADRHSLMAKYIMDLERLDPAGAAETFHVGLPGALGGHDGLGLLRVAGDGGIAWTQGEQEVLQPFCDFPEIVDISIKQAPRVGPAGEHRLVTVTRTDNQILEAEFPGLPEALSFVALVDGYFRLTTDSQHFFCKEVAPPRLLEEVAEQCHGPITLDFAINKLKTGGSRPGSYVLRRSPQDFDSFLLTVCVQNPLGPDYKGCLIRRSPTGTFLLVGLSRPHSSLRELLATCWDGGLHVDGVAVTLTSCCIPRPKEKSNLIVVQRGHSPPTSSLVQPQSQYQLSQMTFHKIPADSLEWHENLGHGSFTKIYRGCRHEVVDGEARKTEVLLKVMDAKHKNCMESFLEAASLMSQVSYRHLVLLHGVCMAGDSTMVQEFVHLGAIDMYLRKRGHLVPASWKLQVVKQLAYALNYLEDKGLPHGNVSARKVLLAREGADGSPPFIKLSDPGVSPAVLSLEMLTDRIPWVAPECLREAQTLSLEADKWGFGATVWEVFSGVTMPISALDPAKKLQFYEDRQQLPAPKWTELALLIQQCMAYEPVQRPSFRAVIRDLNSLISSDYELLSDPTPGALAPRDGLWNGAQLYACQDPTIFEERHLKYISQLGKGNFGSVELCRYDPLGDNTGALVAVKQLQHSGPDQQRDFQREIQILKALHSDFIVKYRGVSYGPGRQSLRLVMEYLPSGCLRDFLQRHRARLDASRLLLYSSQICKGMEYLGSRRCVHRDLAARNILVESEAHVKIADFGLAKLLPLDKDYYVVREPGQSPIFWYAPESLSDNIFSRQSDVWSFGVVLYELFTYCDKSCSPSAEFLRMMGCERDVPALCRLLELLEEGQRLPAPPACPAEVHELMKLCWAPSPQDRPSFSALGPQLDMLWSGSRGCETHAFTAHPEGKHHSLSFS

[4] = Volume of distribution in iv dosed rat; assay type: ADME, organism-based; conditions: in vivo
In short: (§1)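 Conscious rats given an iv bolus, then oral dosing at 3 mg/kg as a suspension in 0.5% carboxymethyl cellulose in bidistilled water. Clearance, volume of distribution, terminal half-life, oral AUC and bioavailability were derived.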

[5] = Terminal half life in iv dosed rat; assay type: ADME, organism-based; conditions: in vivo, read-out: beta t1/2 (converted); in short: as §1
Rattus norvegicus [6] = experiment: AUC in rat at 3 mg/kg, po; assay type: ADME, organism-based, Plasma; set-up: dose 3 mg/kg, route oral; conditions: in vivo; in short: as §1
Rattus norvegicus [7] = experiment: Oral bioavailability in rat at 3 mg/kg; assay type: ADME, organism-based; conditions: in vivo; in short: as §1
[8] = molecular target: Tyrosine-protein kinase JAK2 (Homo sapiens, UniProt O60674)
Tyrosine-protein kinase JAK2, sequence (O60674 whole entry): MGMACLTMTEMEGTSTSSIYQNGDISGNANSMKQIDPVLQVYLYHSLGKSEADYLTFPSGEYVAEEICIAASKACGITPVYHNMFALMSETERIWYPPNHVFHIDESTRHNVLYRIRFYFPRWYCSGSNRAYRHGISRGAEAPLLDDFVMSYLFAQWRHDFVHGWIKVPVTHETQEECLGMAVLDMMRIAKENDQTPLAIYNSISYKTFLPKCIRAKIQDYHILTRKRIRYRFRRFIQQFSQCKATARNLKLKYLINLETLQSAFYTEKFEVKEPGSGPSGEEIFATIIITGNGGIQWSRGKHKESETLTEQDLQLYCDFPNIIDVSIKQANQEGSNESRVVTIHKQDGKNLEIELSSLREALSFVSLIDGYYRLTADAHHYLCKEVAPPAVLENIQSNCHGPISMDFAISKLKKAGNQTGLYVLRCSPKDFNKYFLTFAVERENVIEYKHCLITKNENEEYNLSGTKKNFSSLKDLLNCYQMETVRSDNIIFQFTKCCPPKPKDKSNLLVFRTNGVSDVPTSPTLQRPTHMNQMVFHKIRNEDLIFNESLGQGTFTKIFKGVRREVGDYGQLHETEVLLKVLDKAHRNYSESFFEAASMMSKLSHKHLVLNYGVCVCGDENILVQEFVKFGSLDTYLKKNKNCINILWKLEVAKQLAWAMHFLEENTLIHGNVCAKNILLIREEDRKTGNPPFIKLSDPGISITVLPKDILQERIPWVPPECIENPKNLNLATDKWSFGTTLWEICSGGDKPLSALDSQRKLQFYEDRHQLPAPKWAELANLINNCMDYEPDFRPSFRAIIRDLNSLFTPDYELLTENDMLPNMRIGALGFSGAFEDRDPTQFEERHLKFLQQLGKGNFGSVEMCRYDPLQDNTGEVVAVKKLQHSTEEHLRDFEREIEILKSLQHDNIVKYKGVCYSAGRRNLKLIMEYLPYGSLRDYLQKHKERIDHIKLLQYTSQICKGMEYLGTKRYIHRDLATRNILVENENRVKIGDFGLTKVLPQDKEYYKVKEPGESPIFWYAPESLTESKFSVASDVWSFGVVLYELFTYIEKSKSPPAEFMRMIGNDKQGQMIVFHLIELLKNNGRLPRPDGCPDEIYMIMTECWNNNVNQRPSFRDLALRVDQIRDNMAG

[9] = Growth inhibition of human SET2 cells expressing JAK2V617F mutant after 72 hrs by colorimetric WST1 assay; assay type: functional; conditions: SET-2, 72 h
In short: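 Megakaryoblastic SET-2 cells were grown in RPMI with 10% FCS, 2 mM L-glutamine and 1% penicillin/streptomycin. Cells were exposed to an 8-point compound concentration range for 72 h. Proliferation was read by WST-1 colorimetric viability, relative to DMSO vehicle controls.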

[10] = Tmax in rat at 3 mg/kg, po or 1 mg/kg, iv by MS/MS analysis; assay type: ADME, organism-based; conditions: in vivo
In short: (§2)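 Conscious, fed, permanently cannulated female rats, n=4; 1 mg/kg iv via femoral vein in 30% NMP/PEG200, and 3 mg/kg po by gavage in 50% aqueous PEG200, crossover with 48 h washout. Arterial blood was sampled for 48 h (iv) or 24 h (po), precipitated with CH3CN, and measured by C18 HPLC-MS/MS.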

[11] = Cmax in rat at 3 mg/kg, po or 1 mg/kg, iv by MS/MS analysis; assay type: ADME, organism-based; conditions: in vivo; in short: as §2
[12] = Oral bioavailability in rat at 3 mg/kg after 24 hrs by MS/MS analysis; assay type: ADME, organism-based; conditions: in vivo; in short: as §2
[13] = Partition coefficient, log P of the compound; assay type: physicochemical; conditions: octanol/water
[14] = Dissociation constant, pKa of the compound; assay type: physicochemical
[15] = Aqueous solubility at pH 6.8; assay type: physicochemical
[16] = Clearance in rat at 1 mg/kg, iv after 48 hrs by MS/MS analysis; conditions: in vivo
[17] = Volume of distribution at steady state in rat at 1 mg/kg, iv or 3 mg/kg, po by MS/MS analysis; assay type: ADME, organism-based; conditions: in vivo, read-out: Vdss; in short: as §2
[18] = Half life in rat at 1 mg/kg, iv after 48 hrs by MS/MS analysis; conditions: in vivo
[19] = AUC in rat at 1 mg/kg, iv after 48 hrs by MS/MS analysis; assay type: ADME, organism-based; set-up: time < 48 hr, dose 1 mg/kg, route intravenous; conditions: plasma; in short: as §2
[20] = molecular target: Tyrosine-protein kinase ABL1 (Homo sapiens, UniProt P00519)
Tyrosine-protein kinase ABL1, sequence (P00519 whole entry): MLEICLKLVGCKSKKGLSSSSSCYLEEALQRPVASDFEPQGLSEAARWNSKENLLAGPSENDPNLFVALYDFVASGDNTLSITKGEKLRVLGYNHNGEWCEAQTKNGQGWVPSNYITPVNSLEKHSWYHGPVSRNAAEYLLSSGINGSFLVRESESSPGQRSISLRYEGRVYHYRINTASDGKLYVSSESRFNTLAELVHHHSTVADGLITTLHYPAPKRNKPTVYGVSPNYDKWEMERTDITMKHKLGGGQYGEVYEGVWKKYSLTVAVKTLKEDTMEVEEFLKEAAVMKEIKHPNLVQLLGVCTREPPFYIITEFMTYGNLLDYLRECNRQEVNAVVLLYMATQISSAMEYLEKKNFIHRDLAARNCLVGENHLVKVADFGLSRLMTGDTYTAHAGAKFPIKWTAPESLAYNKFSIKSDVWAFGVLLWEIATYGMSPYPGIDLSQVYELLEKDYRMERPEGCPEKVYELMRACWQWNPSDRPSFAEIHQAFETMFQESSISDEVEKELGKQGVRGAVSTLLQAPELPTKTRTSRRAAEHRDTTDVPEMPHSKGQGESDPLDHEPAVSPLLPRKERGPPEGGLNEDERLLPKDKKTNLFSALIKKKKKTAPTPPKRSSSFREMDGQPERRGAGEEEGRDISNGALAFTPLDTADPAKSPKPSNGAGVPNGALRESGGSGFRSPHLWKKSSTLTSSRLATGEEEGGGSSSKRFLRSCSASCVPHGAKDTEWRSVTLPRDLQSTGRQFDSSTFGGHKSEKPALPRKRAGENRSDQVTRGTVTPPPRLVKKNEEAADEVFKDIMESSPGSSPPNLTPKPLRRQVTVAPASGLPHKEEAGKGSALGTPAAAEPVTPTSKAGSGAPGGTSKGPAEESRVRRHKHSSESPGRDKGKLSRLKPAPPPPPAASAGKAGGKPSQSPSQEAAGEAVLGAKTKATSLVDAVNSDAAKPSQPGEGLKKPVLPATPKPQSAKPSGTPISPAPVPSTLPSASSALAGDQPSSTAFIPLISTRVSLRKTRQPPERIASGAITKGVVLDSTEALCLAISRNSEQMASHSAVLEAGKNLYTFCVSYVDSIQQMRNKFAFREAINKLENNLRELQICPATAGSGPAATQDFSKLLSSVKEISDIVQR

Tyrosine-protein kinase JAK1, sequence (P23458 whole entry): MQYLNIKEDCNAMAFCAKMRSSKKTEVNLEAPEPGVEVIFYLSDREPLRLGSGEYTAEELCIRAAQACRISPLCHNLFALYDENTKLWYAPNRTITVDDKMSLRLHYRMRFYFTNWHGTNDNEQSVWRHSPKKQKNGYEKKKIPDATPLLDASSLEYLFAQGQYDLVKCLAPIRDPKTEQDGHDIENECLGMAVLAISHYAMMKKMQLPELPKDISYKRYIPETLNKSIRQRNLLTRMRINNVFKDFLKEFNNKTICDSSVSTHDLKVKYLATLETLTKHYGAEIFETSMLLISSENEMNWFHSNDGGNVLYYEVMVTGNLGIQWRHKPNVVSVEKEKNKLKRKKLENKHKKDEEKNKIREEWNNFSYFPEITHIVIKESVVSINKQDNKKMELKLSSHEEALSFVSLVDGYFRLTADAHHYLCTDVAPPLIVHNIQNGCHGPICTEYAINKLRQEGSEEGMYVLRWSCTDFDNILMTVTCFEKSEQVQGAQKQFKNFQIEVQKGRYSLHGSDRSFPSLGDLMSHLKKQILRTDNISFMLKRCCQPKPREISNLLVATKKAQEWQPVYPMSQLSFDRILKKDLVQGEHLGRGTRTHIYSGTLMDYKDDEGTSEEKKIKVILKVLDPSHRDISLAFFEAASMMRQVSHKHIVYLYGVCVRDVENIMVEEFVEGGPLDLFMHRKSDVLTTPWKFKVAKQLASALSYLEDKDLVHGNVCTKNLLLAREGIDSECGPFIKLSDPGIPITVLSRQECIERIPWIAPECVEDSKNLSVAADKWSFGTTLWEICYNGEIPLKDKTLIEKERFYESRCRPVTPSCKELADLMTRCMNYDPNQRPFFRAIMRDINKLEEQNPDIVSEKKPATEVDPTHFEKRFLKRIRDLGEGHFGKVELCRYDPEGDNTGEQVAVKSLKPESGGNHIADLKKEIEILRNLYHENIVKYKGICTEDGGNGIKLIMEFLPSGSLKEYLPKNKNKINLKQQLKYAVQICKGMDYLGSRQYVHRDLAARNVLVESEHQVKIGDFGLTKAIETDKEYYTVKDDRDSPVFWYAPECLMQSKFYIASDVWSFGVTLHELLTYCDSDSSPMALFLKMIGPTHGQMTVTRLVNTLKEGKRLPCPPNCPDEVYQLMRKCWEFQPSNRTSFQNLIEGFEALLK

Compound	IC50 [1] [nM]	IC50 [2] [nM]	IC50 [3] [nM]	IC50 [8] [nM]	GI50 [9] [nM]	other results
CNS(=O)(=O)c1ccc(-c2cccc3ncc(-c4cc(OC)c(OC)c(OC)c4)nc23)cc1	130	640	1300			Vd [4]: 6.75 L/kg; half-life [5]: 1.69 h; AUC (Rattus norvegicus [6]): 4 µg·min/mL; F (Rattus norvegicus [7]): 34%
COc1cc(-c2cnc3cccc(-c4ccc(C(=O)N5CCOCC5)c(C)c4)c3n2)cc(OC)c1OC	460	1400		20		
COc1cc(-c2cnc3cccc(-c4ccc(CN5CCOCC5)c(F)c4)c3n2)cc(OC)c1OC	250	2200		20		
COc1cc(-c2cnc3cccc(-c4ccc(C(=O)N5CCOCC5)cc4)c3n2)cc(OC)c1OC	390	2900				
COc1cc(-c2cnc3cccc(-c4ccc(CN5CCOCC5)c(C)c4)c3n2)cc(OC)c1OC	1850	7130				
COc1cc(-c2cnc3cccc(-c4ccc(CC(=O)N5CCS(=O)(=O)CC5)cc4)c3n2)cc(OC)c1OC	35	340			119	
Cc1cc(-c2cnc3cccc(-c4ccc(CN5CCOCC5)c(F)c4)c3n2)ccc1C(=O)N1CCOCC1	190	520	630	12.5	226	
Fc1cc(-c2cccc3ncc(-c4cnn(C5CCNCC5)c4)nc23)cc(F)c1CN1CCOCC1					88	Tmax [10]: 7 h; Cmax [11]: 16 nM; bioavailability [12]: 31%; pKa [14]: 5.5; solubility [15]: > 1500 µg/mL; Vd [17]: 33 L/kg; AUC at 48 h [19]: 1.47 µM·h; IC50 [20]: 80 nM
Cc1cc(-c2cnc3cccc(-c4cc(F)c(CN5CCOCC5)c(F)c4)c3n2)ccc1C(=O)N1CCOCC1	60	120	130	3.1	135	
COc1cc(-c2cnc3cccc(-c4ccc(CN5CCS(=O)(=O)CC5)cc4)c3n2)cc(OC)c1OC	98	520				
CN1CCN(c2ccc(-c3cnc4cccc(-c5cc(F)c(CN6CCOCC6)c(F)c5)c4n3)cc2)CC1	28	94	166	4.3	152	Tmax [10]: 5.8 h; Cmax [11]: 74 nM; bioavailability [12]: 100%; logP [13]: 4; pKa [14]: 4.5; solubility [15]: 4 µg/mL (≈ 7.76 µM); clearance at 48 h [16]: 19 mL/min/kg; Vd [17]: 18.9 L/kg; half-life at 48 h [18]: 13.4 h; AUC at 48 h [19]: 1.65 µM·h

The next lines start with results.

IC50 [1] [nM]	IC50 [2] [nM]	IC50 [3] [nM]	IC50 [8] [nM]	Compound	GI50 [9] [nM]	other results
1500	> 10000	> 10000		COc1cc(-c2cnc3cccc(-c4ccc(CN5CCOCC5)cc4)c3n2)cc(OC)c1OC		
1200	4200	2700	685	COc1cc(-c2cnc3cccc(-c4ccc(CN5CCOCC5)cc4C)c3n2)cc(OC)c1OC		
91			13	COc1cc(-c2cnc3cccc(-c4ccc(CC(=O)N5CCOCC5)cc4)c3n2)cc(OC)c1OC	228	
82	86	230	6.8	CN1CCN(c2ccc(-c3cnc4cccc(-c5cc(F)c(CN6CCS(=O)(=O)CC6)c(F)c5)c4n3)cn2)CC1	98	Tmax [10]: 8 h; Cmax [11]: 47 nM; bioavailability [12]: 100%; logP [13]: 3.8; pKa [14]: 3.6; solubility [15]: 4 µg/mL (≈ 7.08 µM); clearance at 48 h [16]: 39 mL/min/kg; Vd [17]: 13.2 L/kg; half-life at 48 h [18]: 4.8 h; AUC at 48 h [19]: 0.76 µM·h
4700	9300	9900		COc1cc(-c2cnc3cccc(-c4ccc(CN5CCOCC5)cc4F)c3n2)cc(OC)c1OC		
89		232	7.1	Cc1cc(-c2cnc3cccc(-c4ccc(CN5CCS(=O)(=O)CC5)cc4)c3n2)ccc1C(=O)N1CCN(C)CC1	96	logP [13]: 2.8; pKa [14]: 3.9
362	439	408		Cc1cc(-c2cccc3ncc(-c4ccc(C(=O)N5CCOCC5)c(C)c4)nc23)ccc1CN1CCOCC1		
940	> 10000	> 10000	101	COc1cc(-c2cnc3cc(F)cc(-c4ccc(CC(=O)N5CCOCC5)cc4)c3n2)cc(OC)c1OC		
> 10000	> 10000	> 10000	4200	COc1cc(-c2cnc3cc(C)cc(-c4ccc(CC(=O)N5CCS(=O)(=O)CC5)cc4)c3n2)cc(OC)c1OC		
